In brackets after ≈: the same amount, converted by molar mass.
Legend:
Histamine H4 receptor = Histamine H4 receptor (Homo sapiens, UniProt Q9H3N8); experiment: Displacement of [3H]histamine from human histamine H4 receptor expressed in HEK cells; assay type: cell-based, HEK293
[1] = Solubility of the compound at pH 6.8; assay type: physicochemical; settings: buffer
How it was run: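 Solubility determined by the DMSO solution precipitation method.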

[2] = Half life in human liver microsomes; assay type: ADME, Microsome
[3] = Half life in mouse liver microsomes; assay type: ADME, Microsome

Sequence of Histamine H4 receptor (Q9H3N8 whole entry): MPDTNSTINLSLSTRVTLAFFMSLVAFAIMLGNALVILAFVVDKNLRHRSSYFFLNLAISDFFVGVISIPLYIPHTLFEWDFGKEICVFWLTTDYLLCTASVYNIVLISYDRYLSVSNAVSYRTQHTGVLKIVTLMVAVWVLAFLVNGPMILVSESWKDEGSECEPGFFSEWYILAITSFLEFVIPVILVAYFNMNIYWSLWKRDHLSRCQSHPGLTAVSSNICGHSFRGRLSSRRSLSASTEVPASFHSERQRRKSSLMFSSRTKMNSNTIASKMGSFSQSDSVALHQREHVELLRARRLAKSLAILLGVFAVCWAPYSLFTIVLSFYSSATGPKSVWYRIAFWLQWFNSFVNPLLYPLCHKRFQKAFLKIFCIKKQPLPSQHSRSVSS

| SMILES | Ki (Histamine H4 receptor) [nM] | other results |
| --- | --- | --- |
| Cc1ccc2[nH]c(C(=O)N3CCN(C)CC3)cc2c1 | 50.1 |  |
| COc1ccc2[nH]c(C(=O)N3CCN(C)CC3)cc2c1 | 1000 |  |
| CN1CCN(C(=O)c2cc3cc(O)ccc3[nH]2)CC1 | 25.1 |  |
| CN1CCN(C(=O)c2cc3c(Cl)c(Cl)ccc3[nH]2)CC1 | 6.31 |  |
| Cc1cccc2cc(C(=O)N3CCN(C)CC3)[nH]c12 | 12.6 |  |
| CN1CCN(C(=O)c2cc3cccc(N)c3[nH]2)CC1 | 15.8 |  |
| COc1ccc2cc(C(=O)N3CCN(C)CC3)[nH]c2c1 | 15800 |  |
| CN1CCN(C(=O)c2cc3cccnc3[nH]2)CC1 | 2000 |  |
| CN1CCN(C(=O)c2cc3ccccc3s2)CC1 | 2510 |  |
| CN1CCN(C(=O)c2cc3cc(Cl)ccc3o2)CC1 | 251 |  |
| CN1CCN(C(=O)c2cc3ncccc3[nH]2)CC1 | 3980 |  |
| CN1CCN(C(=O)c2cc3cnccc3[nH]2)CC1 | 6310 |  |
| CN1CCN(C(=O)c2cc3ccncc3[nH]2)CC1 | 2000 |  |
| CN1CCN(C(=O)c2cc3c(F)cccc3[nH]2)CC1 | 31.6 |  |
| CN1CCN(C(=O)c2cc3c(Cl)cccc3[nH]2)CC1 | 31.6 |  |
| COc1cccc2[nH]c(C(=O)N3CCN(C)CC3)cc12 | 1000 |  |
| CN1CCN(C(=O)c2cc3c(O)cccc3[nH]2)CC1 | 158 |  |
| CN1CCN(C(=O)c2cc3c([N+](=O)[O-])cccc3[nH]2)CC1 | 794 |  |
| CN1CCN(C(=O)c2cc3c(N)cccc3[nH]2)CC1 | 316 |  |
| CC(=O)c1cccc2[nH]c(C(=O)N3CCN(C)CC3)cc12 | 5010 |  |
| CN1CCN(C(=O)c2cc3cc([N+](=O)[O-])ccc3[nH]2)CC1 | 79.4 |  |
| CC(=O)c1ccc2[nH]c(C(=O)N3CCN(C)CC3)cc2c1 | 12600 |  |
| CN1CCN(C(=O)c2cc3ccc(Cl)cc3[nH]2)CC1 | 158 |  |

| SMILES | Ki (Histamine H4 receptor) [nM] | other results |
| --- | --- | --- |
| CN1CCN(C(=O)c2cc3ccc(O)cc3[nH]2)CC1 | 25.1 |  |
| CN1CCN(C(=O)c2cc3ccc([N+](=O)[O-])cc3[nH]2)CC1 | 2000 |  |
| CN1CCN(C(=O)c2cc3ccc(N)cc3[nH]2)CC1 | 79.4 |  |
| CN1CCN(C(=O)c2cc3cccc(F)c3[nH]2)CC1 | 20 |  |
| COc1cccc2cc(C(=O)N3CCN(C)CC3)[nH]c12 | 2510 |  |
| CN1CCN(C(=O)c2cc3cccc([N+](=O)[O-])c3[nH]2)CC1 | 794 |  |
| CN1CCN(C(=O)c2cc3cccc(C(F)(F)F)c3[nH]2)CC1 | 1000 |  |
| Cc1cccc2cc(C(=O)N3CCNCC3)[nH]c12 | 39.8 |  |
| CN[C@@H]1CCN(C(=O)c2cc3cccc(C)c3[nH]2)C1 | 631 |  |
| CNC1CN(C(=O)c2cc3cccc(C)c3[nH]2)C1 | 398 |  |
| Cc1cccc2cc(C(=O)N3CC(N4CCCC4)C3)[nH]c12 | 79.4 |  |
| CN1CCN(C(=O)c2cc3c(F)c(Cl)ccc3[nH]2)CC1 | 6.31 |  |
| CN1CCN(C(=O)c2cc3cc(Cl)cc(F)c3[nH]2)CC1 | 6.31 |  |
| Cc1cc(Cl)cc2cc(C(=O)N3CCN(C)CC3)[nH]c12 | 6.31 | solubility [1]: 57 µg/mL (≈ 195 µM); half-life [2]: > 45 min; half-life [3]: 2 min |
| CN1CCN(C(=O)c2cc3cc(Cl)cc(N)c3[nH]2)CC1 | 5.01 | solubility [1]: 67 µg/mL (≈ 229 µM); half-life [2]: 66 min; half-life [3]: 14 min |
| Cc1cc(Cl)cc2cc(C(=O)N3CCNCC3)[nH]c12 | 12.6 | solubility [1]: 65 µg/mL (≈ 234 µM); half-life [2]: > 90 min; half-life [3]: 16 min |
| CN[C@@H]1CCN(C(=O)c2cc3cc(Cl)cc(C)c3[nH]2)C1 | 251 | solubility [1]: 59 µg/mL (≈ 202 µM); half-life [2]: > 90 min; half-life [3]: 27 min |
| CNC1CN(C(=O)c2cc3cc(Cl)cc(C)c3[nH]2)C1 | 200 | solubility [1]: 51 µg/mL (≈ 184 µM); half-life [2]: > 90 min; half-life [3]: 26 min |
| Cc1cc(Cl)cc2cc(C(=O)N3CC(N4CCCC4)C3)[nH]c12 | 31.6 | solubility [1]: 10 µg/mL (≈ 31.5 µM); half-life [2]: > 90 min; half-life [3]: 11 min |
| CN1CCCN(C(=O)c2cc3cc(Cl)ccc3[nH]2)CC1 | 39.8 |  |
| CN1CCCN(C(=O)c2cc3ccccc3[nH]2)CC1 | 398 |  |
| CN1CCCN(C(=O)c2cc3cccc(C(F)(F)F)c3[nH]2)CC1 | 5010 |  |
| CN1CCCN(C(=O)c2cc3c(F)cccc3[nH]2)CC1 | 251 |  |

| SMILES | Ki (Histamine H4 receptor) [nM] | other results |
| --- | --- | --- |
| COc1cccc2cc(C(=O)N3CCCN(C)CC3)[nH]c12 | 15800 |  |
| CN1CCCN(C(=O)c2cc3cccc(F)c3[nH]2)CC1 | 398 |  |
| Cc1cccc2cc(C(=O)N3CCCN(C)CC3)[nH]c12 | 1580 |  |
| O=C(c1cc2cccc(F)c2[nH]1)N1CC(N2CCCC2)C1 | 39.8 |  |
| O=C(c1cc2cccc(F)c2[nH]1)N1CCNCC1 | 100 |  |
| CN[C@@H]1CCN(C(=O)c2cc3cccc(F)c3[nH]2)C1 | 501 |  |
| CNC1CN(C(=O)c2cc3cccc(F)c3[nH]2)C1 | 398 |  |
| O=C(c1cc2cc(Cl)ccc2[nH]1)N1CC(N2CCCC2)C1 | 10 |  |
| O=C(c1cc2cc(Cl)ccc2[nH]1)N1CCCNCC1 | 63.1 |  |
| CN1CCCN(C(=O)c2cc3cc(Cl)cc(F)c3[nH]2)CC1 | 63.1 |  |
| CN1CCCN(C(=O)c2cc3c(F)c(Cl)ccc3[nH]2)CC1 | 31.6 |  |
| O=C(c1cc2cc(Cl)cc(F)c2[nH]1)N1CC(N2CCCC2)C1 | 15.8 |  |
| CNC1CN(C(=O)c2cc3cc(Cl)cc(F)c3[nH]2)C1 | 100 |  |
| CN[C@@H]1CCN(C(=O)c2cc3cc(Cl)cc(F)c3[nH]2)C1 | 251 |  |
| O=C(c1cc2cc(Cl)cc(F)c2[nH]1)N1CCNCC1 | 20 |  |
| CN1CCN(C(=O)c2cc3cc(Cl)cc([N+](=O)[O-])c3[nH]2)CC1 | 398 |  |
| Cc1ccc(F)c2cc(C(=O)N3CCN(C)CC3)[nH]c12 | 39.8 |  |
| CN1CCN(C(=O)c2cc3c(F)ccc(F)c3[nH]2)CC1 | 79.4 |  |
| CN1CCN(C(=O)c2cc3cccc(Cl)c3[nH]2)CC1 | 20 |  |
| CN1CCN(C(=O)c2cc3cc(F)ccc3[nH]2)CC1 | 15.8 |  |
| O=C(c1cc2cc(Cl)ccc2[nH]1)N1CCNCC1 | 12.6 |  |

Reference: ChEMBL document CHEMBL2046401, “Detailed structure-activity relationship of indolecarboxamides as H4 receptor ligands” (Eur J Med Chem, 2012)
